From PubChem
A selection: hits, their analogues and other compounds. The true share with any hit is near 4.8%.
UCH37 inh: inhibitors of human deubiquitinating enzyme UCH37; Q9Y5K5; purified proteasome/UCH37, Ub-AMC cleavage fluorescence; inhibition, % (concentration not given with the values); 330,000 compounds, 0.33% hits;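 active = mean inhibition over replicate wells above about 20%, limit read from the data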;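 also: 0% = compound-free wells with enzyme and 100% = wells lacking proteasome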
Target sequence (Q9Y5K5 whole entry, looked up): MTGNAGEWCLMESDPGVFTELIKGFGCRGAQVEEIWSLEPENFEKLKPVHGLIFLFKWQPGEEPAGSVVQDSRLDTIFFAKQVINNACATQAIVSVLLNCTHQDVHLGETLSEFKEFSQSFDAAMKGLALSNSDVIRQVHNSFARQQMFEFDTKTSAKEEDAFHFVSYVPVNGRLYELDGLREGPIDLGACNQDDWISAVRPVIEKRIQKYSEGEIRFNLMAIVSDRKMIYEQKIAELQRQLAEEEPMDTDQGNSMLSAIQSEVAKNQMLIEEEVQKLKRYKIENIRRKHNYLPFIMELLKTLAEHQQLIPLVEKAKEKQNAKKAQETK
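Material: human UCH37 enzyme supplied as purified proteasome complex. Measure: % inhibition of Ub-AMC cleavage fluorescence. Medium: pH 7.4 Tris-HCl (50 mM) with ovalbumin, ATP-MgCl2, DTT. Times: 30 min preincubation with enzyme, 25 min cleavage at room temperature. Detection: AMC fluorescence intensity at 355/460 nm.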
NALP1 yeast inh: blocks the NALP1 inflammasome reconstituted in yeast | inhibition, % at 10 µM | S. cerevisiae NALP1/ASC/caspase-1 growth, X-gal OD620, 72 h | 280,000 compounds, 0.61% hits | AID 2071; in the data active = inhibition mostly above about 24%, no sharp cut-off; inactive = mostly below about 32%
ALR inh: blocks human ALR sulfhydryl oxidase activity. P55789. purified ALR, DTT oxidation, H2O2 HRP-luminol luminescence. inhibition, % (concentration not given with the values). 290,000 compounds, 3.8% hits;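 active = mean replicate inhibition above about 79%, with every replicate also reaching it, limit read from the data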
Target sequence (P55789 whole entry, looked up): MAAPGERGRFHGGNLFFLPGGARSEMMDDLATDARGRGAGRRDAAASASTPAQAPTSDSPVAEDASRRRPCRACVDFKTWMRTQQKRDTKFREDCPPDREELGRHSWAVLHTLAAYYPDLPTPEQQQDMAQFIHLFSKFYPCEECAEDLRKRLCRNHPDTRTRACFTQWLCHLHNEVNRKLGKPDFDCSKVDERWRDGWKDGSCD
Calb FLC: affects C. albicans growth with fluconazole | C. albicans CaCi-2 + fluconazole, Alamar Blue growth, 48 h | growth inhibition, % (concentration not given with the values) | 300,000 compounds, 0.57% hits;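 active = growth inhibition above about 58% in most replicates, limit read from the data, passing the limit was not always enough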;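 also: all wells also contain fluconazole at 8 µg/ml as a sub-toxic cotreatment; 0% = median of DMSO wells and 100% = median of geldanamycin control wells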
NLRP3 yeast inh: inhibitors of NALP3 inflammasome in yeast. Yeast reconstituted NLRP3/ASC/caspase-1, beta-gal luminescence, 24 h. inhibition, % at 10 µM. 330,000 compounds, 0.39% hits;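 active = inhibition of 50% or more; inactive = inhibition below 50%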;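 also: plate controls were induced DMSO wells for no effect and uninduced yeast grown without galactose for full effect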
ATG4B inhibitor: blocks human ATG4B protease cleavage of LC3 substrate. Q9Y4P1. ATG4B cleavage of LC3-PLA2, NBD-HPC fluorescence, 1 h. inhibition, % at 8.33 µM. 340,000 compounds, 0.51% hits; in the data active = inhibition above about 40%
An asterisk follows results filed as active; i = inactive; . = no result shown.

SMILES	UCH37 inh	NALP1 yeast inh	ALR inh	Calb FLC	NLRP3 yeast inh	ATG4B inhibitor
COc1cccc(N2C(=O)/C(=C/c3ccc(C)o3)C(=O)NC2=S)c1	5	4	5	4	9	14
O=c1c2ccccc2nc(-c2cccs2)n1-c1ccccc1	1	2	-8	-6	3	9
COc1ccc2c(c1)C(c1ccc(N(CCCl)CCCl)cc1)=NCC2	3	.	.	.	.	11
COc1ccc(-n2c(-c3ccccc3[N+](=O)[O-])nc3ccccc3c2=O)cc1	2	-2	-1	1	-2	5
O=C(N1CCCCCC1)N1CC1	-1	.	.	.	.	3
C#C[C@]1(O)[C@H](O)CC2C3CC[C@H]4C[C@@H](O)CC[C@]4(C)C3CC[C@@]21C (stereo partly drawn)	.	.	1	.	37	.
C=CCN1C(=O)/C(=C/c2ccc(N3CCOCC3)o2)C(=O)NC1=S	11	18	12	2	26	1
Cc1cc(=O)oc2cc3c(cc12)CCCN3	i	18	93*	2	2	-8
COc1cc2[nH]c(=O)n(-c3ccccc3)c(=O)c2cc1OC	-24	-11	-1	2	17	-8
Cc1ccc(/C=C2\C(=O)NC(=S)N(c3ccc(F)cc3)C2=O)s1	1	-2	15	5	-7	-6
COc1cc(C=Nn2cnnc2)ccc1OC(=O)N(C)C	-2	.	.	.	.	.
O=c1[nH]c(Cl)ccc1CN1CCOCC1	1	.	.	-11	18	-7
C=CCN1CCc2cccc3c2[C@H]1Cc1ccc(O)c(O)c1-3	.	9	99*	11	27	0
Cc1[nH]c2ccccc2c1C1=CCNCC1	1	21	94*	2	8	-3
Cn1cc([C@@H]2C[C@H]3CN(Cc4cccc(Cl)c4)C(=O)[C@]34CCCN24)c2ccccc21	5	4	-22	-13	8	18
Cc1ccccc1NC(=O)c1cc(-c2ccccc2)n(CCCN2CCOCC2)c1C	4	6	-9	-5	9	1
Cc1ccccc1-c1nc(CS(=O)CC(=O)N2CCC3(CC2)OCCO3)c(C)o1 (stereo not drawn)	1	-4	100*	5	7	-2
Nc1ccc2c(c1)Cc1ccccc1-2	2	23	99*	1	16	2
CC(C)(C)NC(=S)N=C(N)N[N+](=O)[O-]	3	.	.	.	.	.
C#C[C@@]1(O)CCC2C3CCC4=CC(=NOCC(=O)NC(C(=O)O)C(C)O)CC[C@]4(C)C3CC[C@@]21C (stereo partly drawn)	4	.	.	.	.	.
Oc1cc2c(cc1O)[C@H]1c3ccccc3CN[C@@H]1CC2	.	3	99*	.	.	.
Cc1ccsc1-c1nc(CSCC(=O)N2CCC3(CC2)OCCO3)c(C)o1	-4	9	99*	-6	10	-7
CCNc1ccc(P(=S)(N(C)C)N(C)C)cc1	5	27	99*	-1	45	2
Cc1cccc(N2CCC3(CC2)C(=O)NC(=O)NC3=O)c1	.	.	.	.	.	-6
CN(C)c1ccc([P+](=O)c2ccc(N(C)C)cc2)cc1	2	1	14	62*	0	-6
SMILES	UCH37 inh	NALP1 yeast inh	ALR inh	Calb FLC	NLRP3 yeast inh	ATG4B inhibitor
C[C@]12CCC3C(C1CCC2=O)[C@H](O)C[C@H]1C[C@@H](O)CC[C@]31C (stereo partly drawn)	2	.	-5	.	11	1
CC1=NCCc2c1[nH]c1cc(O)ccc21	-470	.	99*	.	19	-127
C=CCn1c(O)c(C(CC)=NC(C)c2ccccc2)c(=O)[nH]c1=O (stereo not drawn)	1	20	-1	-2	4	3
COc1cc(C=NNC(=O)CN2CC(c3ccccc3)CC2=O)ccc1OC(=O)N(C)C (stereo not drawn)	4	.	.	.	.	.
COC(=O)C1=C(c2ccc(Cl)c(C(F)(F)F)c2)C[C@@H]2CC[C@H]1N2C(=O)NCCOc1ccccc1Cl	2	.	-4	.	10	-3
C=CCN1C(=O)NC(=O)/C(=C\c2ccc(-c3ccccc3[N+](=O)[O-])o2)C1=O	9	8	98*	7	22	2
COC(=NC1CCCCC1)C(O)c1c[nH]c2ccccc12 (stereo not drawn)	5	5	-8	-8	9	-4
CCCNC(=O)N1[C@H]2CC[C@@H]1C(C(=O)OC)=C(c1cc3ccccc3o1)C2	3	.	-2	-4	8	5
CC1CC(OC(=O)c2ccccc2)(c2ccccc2)C(C)CN1C (stereo not drawn)	2	33*	-12	2	14	-1
Oc1c(Br)cc(Br)cc1Oc1ccc(Br)cc1Br	.	30	30	87*	.	.
O=C(NC1CCCCC1)Oc1cc2oc(=O)sc2cc1Cl	6	.	92*	0	8	28
CCN(CC)c1ccc(/C=C/[N+](=O)[O-])cc1	3	-12	99*	-2	11	6
Cc1ccc(NC(=O)c2cc(-c3ccccc3)n(CCCN3CCOCC3)c2C)cc1	2	37*	2	0	11	-16
COC(=O)C(O)(c1c[nH]c2ccccc12)C(F)(F)F (stereo not drawn)	1	2	-9	-4	11	-7
CCOc1cc2c(cc1OCC)-n1cccc1C(c1cc(C)c(OC)cc1C)NC2 (stereo not drawn)	1	10	-3	32	20	6
COC(=O)C1=C(c2ccc(F)cc2OCc2ccccc2)C[C@@H]2CC[C@H]1N2C(=O)NCCOc1ccccc1Cl	0	.	1	.	11	4
COc1ccc(/C=C2\C(=NO)C3CCN2CC3)cc1	2	.	.	.	.	.
CC(=NOC(=O)N(C)C)c1ncc(C(F)(F)F)cc1N1CCOCC1	3	.	.	.	.	.
COc1ccc2[nH]cc(C3=CCNCC3)c2c1	.	.	97*	.	0	.
Nc1cc(Cl)c2nonc2c1[N+](=O)[O-]	16	50	97*	.	.	1
CCCC/C(=N/O)c1c(C)[nH]c2ccccc12	.	4	99*	-1	-3	1
CC(=O)Nc1ccccc1OP1(=O)COc2ccccc2OC1	-1	-10	81*	-2	-4	-7
CCN1/C(=C\C=C\C2=[N+](CC)c3ccccc3C2(C)C)C(C)(C)c2ccccc21	10	3	88*	-6	28	-3
CC(=O)OC1(C)CC(C)C(=O)C(C(O)CC2CC(=O)NC(=O)C2)C1 (stereo not drawn)	.	.	.	.	.	-5
CC(C)[C@H]1C(=O)O[C@H](C(C)C)C(=O)N(C)[C@@H](C(C)C)C(=O)O[C@H](C(C)C)C(=O)N(C)[C@@H](C(C)C)C(=O)O[C@H](C(C)C)C(=O)N1C	6	-14	-16	88*	10	-12
C[C@]12CC[C@H](O)CC1=CCC1C2CC[C@]2(C)C(=O)[C@H](Br)CC12 (stereo partly drawn)	.	.	3	.	30	1
CNC(=O)Oc1ccc2ncccc2c1	-2	52*	-1	-2	7	24
COc1cc(/C=C/[N+](=O)[O-])ccc1O	4	94*	43	3	23	0
